Usually GI50 stands for the concentration at which growth is held to half of that of the control. Low values mean more potent growth inhibition, high ones less potent growth inhibition. As usually defined, the IC50 is the concentration that gives 50% inhibition. Read a high IC50 as weaker potency in that assay. A word on the inhibition: it is the drop in the measured response relative to a control, in per cent. A lower inhibition goes with a weak effect.

These results are taken from ChEMBL document CHEMBL3992497, “Synthesis, structure-activity relationships and biological evaluation of 7-phenyl-pyrroloquinolinone 3-amide derivatives as potent antimitotic agents” (Eur J Med Chem, 2017).

The test system of assay [1] is HeLa. Kind of assay: Antiproliferative activity against human HeLa cells after 72 hrs by MTT assay. In kind it is functional. A digest of the protocol: (§1)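 Compounds from 10 mM DMSO stocks. Cells seeded at 8 × 10^3 per well and held 18 h at 37 °C in humidified 5% CO2. Medium was then replaced with fresh medium holding graded compound concentrations, in triplicate, for 72 h at 37 °C. Viability was read by MTT. GI50 is the concentration giving 50% inhibition of proliferation. Mean ± SE of ≥3 independent dose-response experiments.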

A further assay deals with CCRF-CEM. Kind of assay: Antiproliferative activity against human CCRF-CEM cells after 72 hrs by MTT assay. The format is functional. The procedure, abridged: as §1
(Formazan colour is commonly taken as a measure of viable cells.)

The next assay concerns A549. Kind of assay: Antiproliferative activity against human A549 cells after 72 hrs by MTT assay. In kind it is functional. The conditions noted are these: A549, 72 h. The procedure, abridged: as §1
In the next assay the test system is THP-1. Kind of assay: Antiproliferative activity against human THP1 cells after 72 hrs by MTT assay. The format is functional. The conditions noted are these: THP-1, 72 h. A digest of the protocol:
as §1

The subject of assay [2] is Jurkat. Kind of assay: Antiproliferative activity against human Jurkat cells after 72 hrs by MTT assay. The format is functional. A digest of the protocol: as §1
A further assay deals with HL-60. Kind of assay: Antiproliferative activity against human HL60 cells after 72 hrs by MTT assay. In kind it is functional. The conditions noted are these: HL-60, 72 h. The procedure, abridged:
as §1

The next assay has as its system SEM cells. Kind of assay: Antiproliferative activity against human SEM cells after 72 hrs by MTT assay. The format is functional. The procedure, abridged:
as §1

The next assay deals with RS4-11. Kind of assay: Antiproliferative activity against human RS4:11 cells after 72 hrs by MTT assay. The format is functional. The conditions noted are these: RS4-11, 72 h. A digest of the protocol: as §1
For the next assay, the system named is HT-29. Kind of assay: Antiproliferative activity against human HT-29 cells after 72 hrs by MTT assay. In kind it is functional. As to conditions: HT-29, 72 h. The procedure, abridged: as §1
The test system of the next assay is MV4-11. Kind of assay: Antiproliferative activity against human MV4-11 cells after 72 hrs by MTT assay. As to conditions: MV4-11, 72 h. The format is functional. The procedure, abridged: as §1
Another assay relates to MCF7. Kind of assay: Antiproliferative activity against human MCF7 cells after 72 hrs by MTT assay. The conditions noted are these: MCF7, 72 h. In kind it is functional. The procedure, abridged: as §1
A short description of assay [3]: Inhibition of bovine brain tubulin assembly preincubated for 20 mins followed by GTP addition by turbidometric method. Details: species or system Bos taurus. A digest of the protocol:
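Varying compound concentrations pre-incubated with 10 μM bovine brain tubulin in glutamate buffer at 30 °C, then chilled to 0 °C. GTP added to 0.4 mM final, mixture warmed to 30 °C, turbidity followed at 350 nm.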

The species entered for another assay is Bos taurus. Kind of assay: Inhibition of [3H]colchicine binding to bovine brain tubulin at 5 uM relative to control. The procedure, abridged: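 Reaction mixtures held 1 μM tubulin, 5 μM [3H]colchicine and 5 μM test compound. Inhibition of bound radiolabel measured relative to control.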
The subject of assay [4] is PBL. Kind of assay: Antiproliferative activity against phytohematoaglutinin-stimulated human PBL after 72 hrs by MTT assay. The format is cell-based. The procedure, abridged:
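Donor PBL isolated on a Lymphoprep gradient and rested overnight in RPMI-1640 with 10% FBS. Non-adherent cells resuspended at 5 × 10^5 cells/mL in growth medium with 2.5 μg/mL PHA. Graded compound concentrations added; viability by MTT at 72 h. Mean ± SEM of three separate experiments.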

Assay [5] deals with PBL. Kind of assay: Antiproliferative activity against human PBL after 72 hrs by MTT assay. In kind it is cell-based. A digest of the protocol: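 PBL from healthy donors separated on a Lymphoprep gradient, washed, and held overnight at 1.0 × 10^6 cells/mL in RPMI-1640 with 10% FBS. Non-adherent resting cells resuspended at 5 × 10^5 cells/mL without PHA. Graded compound concentrations for 72 h, then MTT. Mean ± SEM of three separate experiments.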

Assay [6] deals with HeLa. Kind of assay: Induction of ROS generation in human HeLa cells at 10 to 100 nM after 24 to 48 hrs by H2-DCFDA staining based flow cytometry. The format is functional, cell-based. A digest of the protocol:
(§2)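 Cells exposed for 24 or 48 h at the indicated concentrations, then loaded with H2-DCFDA. ROS read as oxidised DCF fluorescence by flow cytometry. Mean ± SEM of three independent experiments.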

In assay [7] the test system is HeLa. Kind of assay: Cell cycle arrest in human HeLa cells assessed as accumulation at G2/M phase at 50 to 100 nM after 24 hrs by propidium iodide staining based flow cytometry. The format is functional. A digest of the protocol:
(§3)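 5 × 10^5 cells exposed to varying compound concentrations for 24 h. Cells collected, fixed in ice-cold 70% ethanol, and lysed in buffer with RNase A and 0.1% Triton X-100. PI-stained, then analysed by flow cytometry for phase distribution from DNA histograms. Mean of two independent experiments.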
Background: A flow cytometer gives signals particle by particle.

The test system of assay [8] is Jurkat. Kind of assay: Induction of ROS generation in human Jurkat cells at 10 to 100 nM after 24 to 48 hrs by H2-DCFDA staining based flow cytometry. In kind it is functional, cell-based. A digest of the protocol: as §2
The test system of assay [9] is Jurkat. Kind of assay: Cell cycle arrest in human Jurkat cells assessed as accumulation at G2/M phase at 50 to 100 nM after 24 hrs by propidium iodide staining based flow cytometry. In kind it is functional. The procedure, abridged:
as §3

Structures are written as SMILES. Activity calls are given as the source filed them. No cut-off for these calls is given here.

Take `O=C(c1ccccc1)N1CCc2c1ccc1[nH]c(-c3ccccc3)cc(=O)c21`: the GI50 is 331 nM in the assay on HeLa [1]; 1040 nM in the assay with CCRF-CEM; 918 nM in the assay on A549; 2170 nM in the assay with THP-1; 1340 nM in the assay on Jurkat [2]; 2640 nM in the assay on HL-60. Moreover, the 50% growth inhibitory concentration (GI50) in the assay on SEM cells came out at 918 nM; with RS4-11, 256 nM; in the assay on HT-29, 1590 nM; in the assay with MV4-11, 1540 nM; in the assay with MCF7, 1110 nM.
As to `O=c1cc(-c2ccccc2)[nH]c2ccc3c(ccn3S(=O)(=O)c3ccc(C(F)(F)F)cc3)c12`, the GI50 worked out at 22 nM in the assay on HeLa [1]; 32 nM in the assay with CCRF-CEM; 63 nM in the assay with A549; 42 nM in the assay on THP-1; 81 nM in the assay on Jurkat [2]; 39 nM with HL-60. Further, the GI50 was 33 nM in the assay with SEM cells; 147 nM in the assay on RS4-11; 23 nM with HT-29; 86 nM in the assay on MV4-11; 5 nM in the assay on MCF7. In assay [3], this compound returned an IC50 of 2400 nM. The compound further displayed an inhibition in the assay listed under Bos taurus of 29%.
With `CS(=O)(=O)N1CCc2c1ccc1[nH]c(-c3ccccc3)cc(=O)c21`, the 50% growth inhibitory concentration (GI50) in the assay on HeLa [1] was determined as 563 nM; in the assay on CCRF-CEM, 235 nM; with A549 it was 451 nM; in the assay on THP-1, 71 nM; in the assay on Jurkat [2], 372 nM; with HL-60 it was 291 nM. Further, the GI50 in the assay on SEM cells was determined as 271 nM; in the assay with RS4-11 it was 35 nM; with HT-29 it was 623 nM; in the assay with MV4-11, 352 nM; with MCF7, 521 nM.
For the compound `O=c1cc(-c2ccccc2)[nH]c2ccc3c(c12)CCN3S(=O)(=O)c1ccc(C(F)(F)F)cc1`, the concentration for 50% growth inhibition (GI50) in the assay with HeLa [1] was 373 nM; in the assay with CCRF-CEM, 435 nM; in the assay with A549, 541 nM; in the assay on THP-1, 846 nM; in the assay on Jurkat [2], 256 nM; with HL-60, 1620 nM. Also, the 50% growth inhibitory concentration (GI50) was determined as 336 nM in the assay on SEM cells; 211 nM in the assay on RS4-11; 255 nM in the assay on HT-29; 356 nM in the assay on MV4-11; 475 nM in the assay with MCF7.
`CS(=O)(=O)N1CCc2cc3[nH]c(-c4ccccc4)cc(=O)c3cc21`: the GI50 in the assay with HeLa [1] is 7640 nM; in the assay with CCRF-CEM it was more than 10000 nM; in the assay on A549 it was more than 10000 nM; with THP-1, more than 10000 nM; in the assay with Jurkat [2], more than 10000 nM; with HL-60 it was more than 10000 nM. Besides, the concentration for 50% growth inhibition (GI50) in the assay with SEM cells, with RS4-11, in the assay on HT-29, with MV4-11 and in the assay with MCF7 was more than 10000 nM throughout.
As to `O=C(NC1CC1)n1ccc2c3c(=O)cc(-c4ccccc4)[nH]c3ccc21`, the GI50 in the assay with HeLa [1] worked out at 212 nM; with CCRF-CEM, 92 nM; in the assay on A549 it was 171 nM; with THP-1 it was 66 nM; in the assay on Jurkat [2], 145 nM; with HL-60, 155 nM. For the same compound, the GI50 came out at 11 nM in the assay on SEM cells; 27 nM in the assay on RS4-11; 255 nM with HT-29; 85 nM in the assay with MV4-11; 96 nM in the assay with MCF7. In [3], this compound displayed an IC50 of 2200 nM. Moreover, the inhibition in the assay listed under Bos taurus came to 18%.
As for `CS(=O)(=O)n1ccc2c3c(=O)cc(-c4ccccc4)[nH]c3ccc21`, the concentration for 50% growth inhibition (GI50) came out at 36 nM in the assay on HeLa [1]; 42 nM in the assay with CCRF-CEM; 3 nM in the assay with A549; 92 nM in the assay on THP-1; 34 nM in the assay on Jurkat [2]; 215 nM with HL-60. Besides, the GI50 with SEM cells amounted to 23 nM; in the assay on RS4-11, 18 nM; in the assay on HT-29, 7 nM; in the assay on MV4-11, 49 nM; in the assay with MCF7 it was 152 nM. The IC50 in the assay with PBL [4] was more than 100000 nM; with PBL [5] it was more than 100000 nM; in assay [3] it was 1200 nM. In addition, the result with HeLa [6], with HeLa [7], with Jurkat [8] and in the assay with Jurkat [9] was Active. Further, the inhibition in the assay listed under Bos taurus was determined as 42%.
With `O=C(c1ccccc1)N1CCc2cc3[nH]c(-c4ccccc4)cc(=O)c3cc21`, the 50% growth inhibitory concentration (GI50) came out at 1450 nM in the assay on HeLa [1]; 818 nM in the assay on CCRF-CEM; 3560 nM in the assay on A549; 2320 nM with THP-1; 2320 nM in the assay with Jurkat [2]; 3740 nM with HL-60. The GI50 amounted to 1660 nM in the assay on SEM cells; 132 nM in the assay on RS4-11; 5440 nM with HT-29; 1980 nM with MV4-11; 6320 nM in the assay on MCF7.
In the case of `O=C(C1CC1)n1ccc2c3c(=O)cc(-c4ccccc4)[nH]c3ccc21`, the concentration for 50% growth inhibition (GI50) in the assay with HeLa [1] was 1.6 nM; in the assay with CCRF-CEM, 17 nM; in the assay on A549 it was 9 nM; in the assay on THP-1, 74 nM; with Jurkat [2], 0.3 nM; with HL-60, 2 nM. Besides, the 50% growth inhibitory concentration (GI50) in the assay on SEM cells was 0.4 nM; with RS4-11, 0.1 nM; in the assay on HT-29, 1 nM; with MV4-11, 19 nM; in the assay with MCF7, 5 nM.
On to `Cc1ccc(S(=O)(=O)n2ccc3c4c(=O)cc(-c5ccccc5)[nH]c4ccc32)cc1`, for which the concentration for 50% growth inhibition (GI50) with HeLa [1] is 26 nM; in the assay on CCRF-CEM it was 32 nM; with A549, 52 nM; in the assay with THP-1, 222 nM; with Jurkat [2], 55 nM; in the assay on HL-60, 335 nM. Besides, the 50% growth inhibitory concentration (GI50) with SEM cells stood at 33 nM; in the assay with RS4-11 it was 48 nM; with HT-29, 5 nM; in the assay on MV4-11 it was 65 nM; in the assay on MCF7, 195 nM. For the same compound, in assay [3], the IC50 was found to be 1100 nM. In the assay filed under Bos taurus, the inhibition was found to be 37%.
